How the values were obtained:
[1] = species: Rattus norvegicus; test: Effective Dose 50 is the amount of material required to produce effect in 50% of an animal population; type: functional
[2] = system: Rattus norvegicus; test: Antiinflammatory efficacy is measured by the percent inhibition of paw volume during the 3 week adjuvant arthritis test at 0.08 mM/kg (32.3 mg); type: functional
How it was run: (§1)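 Male Sprague-Dawley rats (200–230 g) were used in groups of eight. Each received 0.1 mL of 0.6% M. butyricum in heavy mineral oil into the plantar tissue of one hind paw. Daily oral gavage in 1% gum tragacanth or corn oil-water emulsion began on the injection day and ran 21 days. Total hind paw volume was measured by mercury displacement, and inhibition was taken versus vehicle-treated adjuvant controls.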

[3] = system: Rattus norvegicus; test: Antiinflammatory efficacy is measured by the percent inhibition of paw volume during the 3 week adjuvant arthritis test at 0.02 mM/kg (8.07 mg); type: functional; how it was run: as §1
[4] = system: Rattus norvegicus; test: The mean increase in paw volume was compared between drug treated groups and placebo to calculate the percent inhibition in rats at 0.02 mmol/kg by carrageenan Edema Assay; 30-39; type: functional; settings: Rattus norvegicus
[5] = system: Rattus norvegicus; test: Potency relative to phenylbutazone at 0.005 mM/kg; type: functional
[6] = system: Rattus norvegicus; test: The percent inhibition was calculated from the average differences in hind paw volume between the adjuvant injected controls and the adjuvant-injected medicated rats at 0.08 mmol/kg; 80-89; type: functional
[7] = system: Rattus norvegicus; test: Antiinflammatory efficacy is measured by the percent inhibition of paw volume during the 3 week adjuvant arthritis test at 0.005 mM/kg (2.02 mg); type: functional; how it was run: as §1
[8] = system: Rattus norvegicus; test: Ulcerogenicity was measured in intestine during the 3 week adjuvant arthritis test, no of animals with ulcers out of 4 animals tested at 0.02 mM/kg (8.07 mg) was reported; type: functional
How it was run: (§2)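 In the 21-day adjuvant arthritis model, male Sprague-Dawley rats (200–230 g) received an M. butyricum mineral-oil suspension into one hind paw. They were dosed daily by gavage from the day of injection. At the end of the study the rats were killed, and the small intestines were examined for ulcers. Results are given as the number of ulcerated animals over the number tested.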

[9] = system: Rattus norvegicus; test: Ulcerogenicity was measured in intestine during the 3 week adjuvant arthritis test, no of animals with ulcers out of 15 animals tested at 0.08 mM/kg (32.3 mg) was reported; type: functional; how it was run: as §2
[10] = system: Rattus norvegicus; test: Ulcerogenicity was measured in stomach during the 3 week adjuvant arthritis test, no of animals with ulcers out of 4 animals tested at 0.02 mM/kg (8.07 mg) was reported; type: functional
How it was run: (§3)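 Male Sprague-Dawley rats (200–230 g) were injected in the plantar tissue of one hind paw with 0.1 mL of 0.6% M. butyricum suspension in heavy mineral oil. Daily oral gavage began on the day of adjuvant injection and ran for the 21 days, with drug suspended in 1% gum tragacanth or a corn oil-water emulsion. At the end the rats were sacrificed and the small intestine and stomach were examined for ulcers. Results are given as animals with ulcers/animals tested.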

[11] = system: Rattus norvegicus; test: Ulcerogenicity was measured in intestine during the 3 week adjuvant arthritis test, no of animals with ulcers out of tested animals at 0.16 mM/kg (64.6 mg) was reported; Toxic; type: functional, organism-based; how it was run: as §3
[12] = system: Rattus norvegicus; test: Ulcerogenicity was measured in stomach during the 3 week adjuvant arthritis test, no of animals with ulcers out of 15 animals tested at 0.08 mM/kg (32.3 mg) was reported; type: functional; how it was run: as §3
[13] = system: Rattus norvegicus; test: Antiinflammatory efficacy is measured by the weight gain in rats during the 3 week adjuvant arthritis test at 0.02 mM/kg (8.07 mg); type: functional
How it was run: (§4)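 Rats were adjuvant-injected (M. butyricum in mineral oil, one hind paw) or given a mineral-oil placebo. They were dosed by gavage daily for 21 days from the injection day, with vehicle only for both control groups, then weighed at the end. Weight gain % = (treated − adjuvant control)/(negative control − adjuvant control) × 100.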

[14] = system: Rattus norvegicus; test: Antiinflammatory efficacy is measured by the weight gain in rats during the 3 week adjuvant arthritis test at 0.08 mM/kg (32.3 mg); type: functional; how it was run: as §4
[15] = system: Rattus norvegicus; test: Antiinflammatory efficacy is measured by the weight gain in rats during the 3 week adjuvant arthritis test at 0.005 mM/kg (2.02 mg); type: functional; how it was run: as §4
[16] = species: Mus musculus; test: Effective Dose 50 is the amount of material required to elicit analgesic effect in 50% of an animal population
[17] = species: Rattus norvegicus; test: Compound was evaluated for highest non-ulcerogenic dose (less than 50% ulcer incidence); type: functional; settings: read-out: ED50
How it was run: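 Taken from the 21-day adjuvant arthritis test in male Sprague-Dawley rats dosed orally each day from the day of adjuvant injection. Small intestines and stomachs were examined for ulceration at the end. The value is the highest dose giving less than 50% ulcer incidence.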

[18] = system: Rattus norvegicus; test: Antiinflammatory efficacy is measured by the percent inhibition of paw volume during the 3 week adjuvant arthritis test at 0.005 mM/kg (2.19 mg); type: functional; how it was run: as §1
[19] = system: Rattus norvegicus; test: Antiinflammatory efficacy is measured by the percent inhibition of paw volume during the 3 week adjuvant arthritis test at 0.02 mM/kg (8.76 mg); type: functional; how it was run: as §1
[20] = system: Rattus norvegicus; test: The mean increase in paw volume was compared between drug treated groups and placebo to calculate the percent inhibition in rats at 0.02 mmol/kg by carrageenan Edema Assay; 50-59; type: functional
[21] = system: Rattus norvegicus; test: Ulcerogenicity was measured in intestine during the 3 week adjuvant arthritis test, no of animals with ulcers out of 8 animals tested at 0.02 mM/kg (8.76 mg) was reported; type: functional; how it was run: as §2
[22] = system: Rattus norvegicus; test: Ulcerogenicity was measured in stomach during the 3 week adjuvant arthritis test, no of animals with ulcers out of 8 animals tested at 0.02 mM/kg (8.76 mg) was reported; type: functional; how it was run: as §3
[23] = system: Rattus norvegicus; test: Ulcerogenicity was measured in intestine during the 3 week adjuvant arthritis test, no of animals with ulcers out of animals tested at 0.08 mM/kg (35.0 mg) was reported; toxic; type: functional, organism-based; how it was run: as §3
[24] = system: Rattus norvegicus; test: Antiinflammatory efficacy is measured by the weight gain in rats during the 3 week adjuvant arthritis test at 0.005 mM/kg (2.19 mg); type: functional; how it was run: as §4
[25] = system: Rattus norvegicus; test: Antiinflammatory efficacy is measured by the weight gain in rats during the 3 week adjuvant arthritis test at 0.02 mM/kg (8.76 mg); type: functional; how it was run: as §4
[26] = system: Rattus norvegicus; test: The mean increase in paw volume was compared between drug treated groups and placebo to calculate the percent inhibition in rats at 0.02 mmol/kg by carrageenan Edema Assay 0-19; type: functional
[27] = system: Rattus norvegicus; test: Antiinflammatory efficacy is measured by the percent inhibition of paw volume during the 3 week adjuvant arthritis test at 0.006 mM/kg ([…]); type: functional; how it was run: as §1
[28] = system: Rattus norvegicus; test: Antiinflammatory efficacy is measured by the percent inhibition of paw volume during the 3 week adjuvant arthritis test at 0.009 mM/kg (2.29 mg); type: functional; how it was run: as §1
[29] = system: Rattus norvegicus; test: The mean increase in paw volume was compared between drug treated groups and placebo to calculate the percent inhibition in rats at 0.02 mmol/kg by carrageenan Edema Assay; 60-69; type: functional
[30] = system: Rattus norvegicus; test: The percent inhibition was calculated from the average differences in hind paw volume between the adjuvant injected controls and the adjuvant-injected medicated rats at 0.08 mmol/kg; 0.009-82; type: functional; settings: read-out: Inhibition
[31] = system: Rattus norvegicus; test: Potency relative to phenylbutazone at 0.006 mM/kg; type: functional
How it was run: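 21-day adjuvant arthritis in male Sprague-Dawley rats (0.6% M. butyricum in mineral oil, intraplantar), with daily oral gavage from the day of adjuvant injection. Total hind-paw volume was measured by mercury displacement and percent inhibition calculated against adjuvant controls. The ED50 for 50% inhibition of paw volume was expressed relative to phenylbutazone, with 95% confidence limits.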

[32] = system: Rattus norvegicus; test: Antiinflammatory efficacy is measured by the percent inhibition of paw volume during the 3 week adjuvant arthritis test at 0.002 mM/kg (0.51 mg); type: functional; how it was run: as §1
[33] = system: Rattus norvegicus; test: Ulcerogenicity was measured in intestine during the 3 week adjuvant arthritis test, no of animals with ulcers out of 4 animals tested at 0.002 mM/kg (0.51 mg) was reported; type: functional
How it was run: (§5)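 Male Sprague-Dawley rats (200–230 g) got 0.1 mL of a 0.6% M. butyricum adjuvant suspension in heavy mineral oil into the plantar tissue of one hind paw. Oral gavage dosing started the same day and continued daily for 21 days, in 1% gum tragacanth or corn oil-water emulsion. At the end, rats were killed and the small intestine and stomach were examined for ulcers, reported as animals with ulcers over animals tested.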

[34] = system: Rattus norvegicus; test: Ulcerogenicity was measured in intestine during the 3 week adjuvant arthritis test, no of animals with ulcers out of 24 animals tested at 0.009 mM/kg (2.29 mg) was reported; type: functional; how it was run: as §5
[35] = system: Rattus norvegicus; test: Ulcerogenicity was measured in intestine during the 3 week adjuvant arthritis test, no of animals with ulcers out of animals tested at 0.06 mM/kg (15.2 mg) was reported; toxic; type: functional, organism-based; how it was run: as §5
[36] = system: Rattus norvegicus; test: Ulcerogenicity was measured in stomach during the 3 week adjuvant arthritis test, no of animals with ulcers out of 24 animals tested at 0.009 mM/kg (2.29 mg) was reported; type: functional; how it was run: as §5
[37] = system: Rattus norvegicus; test: Ulcerogenicity was measured in stomach during the 3 week adjuvant arthritis test, no of animals with ulcers out of 31 animals tested at 0.03 mM/kg (7.62 mg) was reported; type: functional; how it was run: as §5
[38] = system: Rattus norvegicus; test: Ulcerogenicity was measured in stomach during the 3 week adjuvant arthritis test, no of animals with ulcers out of 4 animals tested at 0.002 mM/kg (0.51 mg) was reported; type: functional; how it was run: as §5
[39] = system: Rattus norvegicus; test: Antiinflammatory efficacy is measured by the weight gain in rats during the 3 week adjuvant arthritis test at 0.009 mM/kg (2.29 mg); type: functional; how it was run: as §4
[40] = system: Rattus norvegicus; test: Antiinflammatory efficacy is measured by the weight gain in rats during the 3 week adjuvant arthritis test at 0.002 mM/kg (0.51 mg); type: functional; how it was run: as §4
[41] = system: Rattus norvegicus; test: Antiinflammatory efficacy is measured by the weight gain in rats during the 3 week adjuvant arthritis test at 0.006 mM/kg (0.152 mg); type: functional; how it was run: as §4
[42] = system: Rattus norvegicus; test: Ulcerogenicity was measured in intestine during the 3 week adjuvant arthritis test, no of animals with ulcers out of 31 animals tested at 0.03 mM/kg (7.62 mg) was reported; type: functional; how it was run: as §5

CC(CN1CCCCC1CC1CCCCC1)c1cccc(C(=O)c2ccccc2)c1 (centres undefined)
ED50 [1]: 3 µmol/kg | Inhibition [2]: 90% | Inhibition [3]: 79% | inhibition in vivo at 20 µmol/kg [4]: 30% | Relative potency [5]: 8.7% | inhibition in vivo at 80 µmol/kg [6]: 80% | Inhibition [7]: 56% | Ulcerogenic index [8]: 1 | Ulcerogenic index [9]: 4 | Ulcerogenic index [10]: 0 | Ulcerogenic index [11]: Toxic | Ulcerogenic index [12]: 1 | Weight gain [13]: 55% | Weight gain [14]: 82% | Weight gain [15]: 27% | ED50 [16]: 55 mg/kg

CC(CN1CCCCC1CC1CCCCC1)c1cccc(C(=O)c2ccc(Cl)cc2)c1 (centres undefined)
highest non-ulcerogenic dose [17]: 3 µmol/kg | Inhibition [18]: 62% | Inhibition [19]: 90% | inhibition in vivo at 20 µmol/kg [20]: 50% | Relative potency [5]: 11.9% | Ulcerogenic index [21]: 0 | Ulcerogenic index [22]: 0 | Ulcerogenic index [23]: Toxic | Weight gain [24]: 34% | Weight gain [25]: 89%

O=C(c1ccccc1)c1cccc(CCN2CCOCC2)c1
inhibition in vivo at 20 µmol/kg [26]: 0%

CC(C(=O)O)c1cccc(C(=O)c2ccccc2)c1 (centres undefined) [KETOPROFEN]
highest non-ulcerogenic dose [17]: 1 µmol/kg | Inhibition [27]: 31% | Inhibition [28]: 82% | inhibition in vivo at 20 µmol/kg [29]: 60% | inhibition in vivo at 80 µmol/kg [30]: 82% | Relative potency [31]: 32.4% | Inhibition [32]: 68% | Ulcerogenic index [33]: 0 | Ulcerogenic index [34]: 4 | Ulcerogenic index [35]: Toxic | Ulcerogenic index [36]: 6 | Ulcerogenic index [37]: 3 | Ulcerogenic index [38]: 0 | Weight gain [39]: 79% | Weight gain [40]: 35% | Weight gain [41]: 21% | Ulcerogenic index [42]: 22

Reference: ChEMBL document CHEMBL1122782, “Bulky amine analogues of ketoprofen: potent antiinflammatory agents” (J Med Chem, 1984)
